Screens deposited in PubChem by several laboratories.
RAM inhibit – inhibitors of the yeast RAM network; AID 868; inhibition, % at 50 µM; actives 1.8% (n = 190,000); S. cerevisiae dse1pr::URA3 reporter, 5-FOA growth OD615, 2 d; analog-sensitive cbk1-as2 kinase mutant strain;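 active = inhibition above a set limit, 3 SD over mean compound inhibition, cut at about 8.4% in these data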;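 also: inhibition rescues growth on 5-FOA so higher OD means more RAM inhibition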
Yeast life ext – yeast lifespan extension; actives 0.68% (n = 130,000); S. cerevisiae growth with nicotinamide, OD615; deaD strain in restrictive glucose medium; inhibition of the nicotinamide effect, % at 10 µM;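 active = inhibition above a set limit, placed 3 SD over the median of all compounds, cut at about 26% in these data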
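Assay system: engineered S. cerevisiae DeaD replicative-lifespan strain, galactose-grown log-phase cells; Buffer or medium: CSMM-D glucose medium, restrictive; Probe or stimulus: nicotinamide 1.5 mM; Compound: single dose 10 µM compound, 0.25% DMSO; Schedule: 4 h preincubation then 48 h treatment at 30 °C; Technique: OD615 measurement.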
Insulin prom inh – TRM-6 insulin promoter activity inhibition; actives 0.9% (n = 130,000); AID 1273; TRM-6 cells, insulin promoter-eGFP reporter, imaging; reporter expression induced with tamoxifen; inhibition, % at 2 µM;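 active = inhibition above the mean plus 3 SD, with well images judged a real hit on visual review, cut at about 60% in these data, passing the limit was not always enough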
MDM2 E3 inh – inhibitors of human Mdm2 E3 ubiquitin ligase | Q00987 | cell-based MDM2 ubiquitination luciferase reporter, 2 h; 0 = plate control, 100 = twice control, blank-subtracted | signal enhancement, % at 5 µM | actives 0.11% (n = 210,000) | AID 1230;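 active = signal enhancement of 30% or more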;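 also: luminescence tracks abundance of the self-degrading MDM2-luciferase fusion protein; higher signal means inhibition of MDM2 E3 ligase activity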
Target sequence (Q00987 whole entry, looked up, the tested form may be a part): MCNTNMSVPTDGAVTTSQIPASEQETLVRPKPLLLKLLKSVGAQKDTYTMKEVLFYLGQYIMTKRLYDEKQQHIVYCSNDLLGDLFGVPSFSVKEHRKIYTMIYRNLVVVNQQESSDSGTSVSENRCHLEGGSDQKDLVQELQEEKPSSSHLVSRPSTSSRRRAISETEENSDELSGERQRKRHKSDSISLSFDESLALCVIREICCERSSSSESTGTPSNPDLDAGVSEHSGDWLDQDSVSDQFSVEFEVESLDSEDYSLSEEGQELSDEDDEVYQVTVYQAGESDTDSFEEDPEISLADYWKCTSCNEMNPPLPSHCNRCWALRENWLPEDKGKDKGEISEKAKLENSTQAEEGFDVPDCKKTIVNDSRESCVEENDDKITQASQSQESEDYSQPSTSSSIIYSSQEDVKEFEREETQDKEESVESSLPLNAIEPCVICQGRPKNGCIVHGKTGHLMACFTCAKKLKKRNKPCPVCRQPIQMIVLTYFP
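System: stable MDM2–luciferase fusion reporter cells / Input: 2000 cells seeded into each well / Schedule: 4 h settle plus 2 h compound, 37 °C / Compound: single-point 5 µM / Buffer or medium: cells held in DMEM / Benchmarks: control and blank well means / Evaluation: percent signal gain over controls, blank-subtracted / Measured by: luciferase luminescence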
Measles CPE – protection of cells from measles virus | protection (pct of control), % at 4 µM | Measles virus-infected cells, CPE protection, absorbance | actives 1.5% (n = 140,000); in the data active = protection mostly above about 24%, no sharp cut-off; inactive = mostly below about 26%
BB579 growth dn – yeast BB579 growth reduction in restrictive medium. S. cerevisiae BB579 growth, OD615, 48 h. AID 804. actives 0.51% (n = 140,000). inhibition, % at 10 µM;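 active = inhibition above a set limit, 3 SD over the mean compound inhibition, cut at about 44% in these data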
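Test system: S. cerevisiae DeaD strain BB579 yeast; Medium: restrictive CSMM-D medium; Compound: one dose, 10 µM compound with 0.25% DMSO; Incubation: 4 h cell preincubation, 48 h compound exposure, 30 °C humidified; Signal: OD at 615 nm; Benchmarks: amphotericin B at 10 µg/mL as positive control.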
Hits are given with their value; – = inactive; · = no result shown. Hits are enriched below; roughly 4% of the tested compounds scored in any of these assays.

SMILES	RAM inhibit	Yeast life ext	Insulin prom inh	MDM2 E3 inh	Measles CPE	BB579 growth dn
CN(Cc1ccccc1)c1nc(-c2cccc([N+](=O)[O-])c2)nc2ccccc12	–	–	–	–	–	–
COc1ccccc1NS(=O)(=O)c1ccc(Cl)c(NC(=O)c2sc3cc(Cl)ccc3c2Cl)c1	9.0	·	·	–	·	·
Cc1ccn(C(=O)c2ccc(NC(=O)CC(C)C)cc2)n1	–	·	·	–	·	·
COC(=O)C1CCN(C(c2ccc(OC)c(OC)c2)c2sc3nc(C)nn3c2O)CC1 (stereo not given)	–	–	·	–	–	–
CCN(c1ccccc1)S(=O)(=O)c1cc(C(=O)O)ccc1C	–	–	–	–	–	–
Cc1cc(C)n(-c2nc3nonc3nc2Nc2cccc(C)c2C)n1	–	–	·	–	31	–
CCOC(=O)C1=C(C)N=c2s/c(=C/c3ccccc3)c(=O)n2C1c1ccc(OC)c(OC)c1 (stereo not given)	–	–	–	–	–	–
CCN1/C(=C/c2ccc3cc(C)ccc3[n+]2CC)Sc2ccccc21	–	–	–	–	–	98
NNC(=O)CCc1ccc(S(=O)(=O)N2CCOCC2)cc1	–	·	81	–	·	·
CCOC(=O)c1c(-c2ccc(-c3ccccc3)cc2)csc1NC(=O)CCN1CCOCC1	–	–	·	–	–	94.6
NS(=O)(=O)c1ccc(NC(=S)Nc2ccn(Cc3cccc4ccccc34)n2)cc1	9.3	·	·	–	·	·
CN(C)CCCC(=O)c1ccc2c(c1)OCO2	–	–	–	–	35	–
CCOc1ccc(/C=C/C(=O)c2cc(Br)ccc(=O)c2O)cc1	–	–	·	–	–	93
CCCN(CC1CC1)C(=O)CSc1nnc(-c2cc(-c3cccs3)nc3ccccc23)o1	–	–	–	–	–	–
Cc1cc(NC(=O)CN2C(=O)CC(c3ccco3)Sc3ccccc32)no1 (stereo not given)	–	–	·	–	42	–
CC(=O)Nc1ccc(S(=O)(=O)N(c2cccnc2)S(=O)(=O)c2ccc(NC(C)=O)cc2)cc1	10.0	·	–	–	–	–
CC(C)NC(=O)C(=O)c1cn(C)c2ccccc12	–	·	·	–	·	·
Cc1cc(=O)oc2cc(OCC(=O)OCC(=O)Nc3ccccc3F)ccc12	–	·	–	–	·	·
Cc1ccc(SCCNC(=S)Nc2ccccc2)cc1	–	–	–	–	–	–
Cc1ccc(S(=O)(=O)NC(C)(C)CSc2ncccn2)cc1	–	·	–	–	·	·
Cc1cc(C(=O)CN2C(=O)NC(C)(CC(C)C)C2=O)c(C)n1-c1ccc2c(c1)OCO2 (stereo not given)	–	64.5	·	–	–	–
Cc1ccc(S(=O)(=O)Nc2ccccc2/C=N/c2nc3ccccc3n2C(C)C)cc1	–	53	–	·	–	–
CSC1=N/C(=C\c2c(F)cccc2Cl)C(=O)S1	–	31.2	–	–	–	–
Cc1ccc(OCC(=O)Nc2cccc(S(=O)(=O)N3CCCCC3)c2)c([N+](=O)[O-])n1	–	–	·	–	28.9	–
O=C(COC(=O)C1(c2ccc(F)cc2)CCCC1)NCc1ccco1	–	·	·	–	·	·
SMILES	RAM inhibit	Yeast life ext	Insulin prom inh	MDM2 E3 inh	Measles CPE	BB579 growth dn
Cc1nc2cc(N)ccc2n1-c1ccccc1	–	·	·	–	·	·
COc1ccccc1NC(=O)c1sc(NC(=O)c2ccco2)c(C#N)c1C	–	–	92.9	–	–	–
O=C(Cc1cccs1)Nc1nc2ccccc2s1	–	–	–	–	–	–
CC1(C)CC(=O)C2=C(C1)Nc1ccccc1NC2c1ccc2c(c1)OCO2 (stereo not given)	–	–	–	–	41.4	–
CCOc1cc(S(=O)(=O)NCCc2ccccc2C)c(OCC)cc1-n1cnnn1	–	–	–	–	–	–
O=C(Nc1ccc(F)cc1)/C(=C1/CCCCCN1)[N+](=O)[O-]	·	·	·	–	·	·
COc1cccc(CNC(=O)C2CCN(c3cnccn3)CC2)c1	–	·	–	–	–	–
O=C(COC(=O)c1cccc(NS(=O)(=O)/C=C/c2ccccc2)c1)Nc1ccccc1OC(F)F	–	–	–	–	–	–
C=CCN1C(=O)/C(=C\c2ccc(Oc3nc(N4CCOCC4)nc(N4CCOCC4)n3)c(OC)c2)SC1=S	–	·	–	–	·	·
O=C(Cc1c(C(=O)O)[nH]c2ccccc12)NCCN1CCN(c2ccccc2F)CC1	·	–	·	–	–	–
CC1=C(/C=C/C(=O)O)C(C)(C)CCC1	–	28	–	–	–	–
O=C(COC(=O)c1ccc(S(=O)(=O)Nc2ccccc2)cc1)NCCC1=CCCCC1	–	–	·	–	–	–
N#Cc1c(SCC(N)=O)nsc1SCc1ccc(Cl)cc1	9.2	–	–	·	–	–
O=C1Nc2ccccc2S/C1=C/Nc1cccc(Cl)c1	8.4	–	·	–	–	–
Cc1nc(N)sc1C(=O)Nc1ccccc1	–	–	–	–	35	–
COCCN=c1scc(-c2cccs2)n1/N=C/c1ccc(O)c(O)c1O	9.6	–	·	–	–	–
O=c1c2ccccc2sn1-c1cc(S(=O)(=O)N2CCOCC2)ccc1N1CCOCC1	9.2	–	–	–	–	–
CCCCCCN(C(=O)CCCCCN1C(=O)NC(c2ccc(-c3ccccc3)cc2)C(C(=O)OCc2ccccc2)=C1C)C(C(=O)NCCCC)c1ccc(O)c(C(=O)OC)c1 (stereo not given)	·	·	·	–	·	·
O=C(NC(=S)Nc1ccc(Cl)cc1)c1ccccc1	·	·	·	–	·	·
CC1(C)CC(=O)C(CC(=O)Nc2cc(C(F)(F)F)ccc2Cl)C(=O)C1	–	·	·	–	·	·
CCCNC(=O)Nc1ccc2c(c1)N(C)C(=O)c1ccccc1S2	–	–	–	–	60	–
CC1CCC2C(=O)N(c3ccc(C(=O)Oc4cccc5cccnc45)cc3)C(=O)C2C1 (stereo not given)	–	–	·	–	–	–
Cc1ccc(-n2cnc3cc(NCc4cccs4)ccc32)cc1	–	–	–	–	–	49.9
Cc1ccc(NC(=O)CSc2ncccn2)c([N+](=O)[O-])c1	–	·	–	–	·	·
CCC(=Nc1ccc(Cc2ccncc2)cc1)c1c(O)n(C)c(=O)n(C)c1=O	–	27	·	–	–	–
CC(=O)N1CCCc2cc(S(=O)(=O)N3CCc4ccccc4C3)ccc21	–	–	–	–	–	–
CC1=C(C(=O)OCc2ccccc2)C(c2ccc(-c3ccccc3)cc2)NC(=O)N1CCCCCC(=O)O (stereo not given)	11	–	–	·	–	–
